The structures appear in SMILES notation. The campaign covered roughly 340,000 compounds. About 3,000 (0.88%) were called active. Many of the other results were omitted from the sample, so actives are more common in it than they were. A number with no mark means an inactive call.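 The calls were made as follows: active = inhibition above about 50% at 20 µM (limit read from the data); inactive = the rest.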

In this experiment the target is Carboxy-terminal domain RNA polymerase II polypeptide A small phosphatase 1 (Homo sapiens) (UniProt Q9GZU7). The experiment can be described thus: Scp-1 phosphatase inhibitors, primary screen, biochemical, colorimetric, uHTS (AID 493091).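 Also: plate controls were DMSO wells with enzyme for no effect and wells lacking enzyme for full effect.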 As to conditions: Recombinant Scp1, phosphopeptide, malachite green phosphate absorbance; at 20 µM; stronger effect = higher value. The method, boiled down: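 System: SCP-1 catalytic domain; Reagent: Phospho 17-mer peptide substrate; Doses: one concentration, 20 µM, with 1.0% DMSO; Incubation: 45 min room-temperature reaction, 5 min colour, 30 min stabiliser; Signal: Phosphate-binding colour reagent, absorbance read at 630 nm.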
Sequence of Carboxy-terminal domain RNA polymerase II polypeptide A small phosphatase 1 (Homo sapiens) (Q9GZU7 76-261 limits assumed): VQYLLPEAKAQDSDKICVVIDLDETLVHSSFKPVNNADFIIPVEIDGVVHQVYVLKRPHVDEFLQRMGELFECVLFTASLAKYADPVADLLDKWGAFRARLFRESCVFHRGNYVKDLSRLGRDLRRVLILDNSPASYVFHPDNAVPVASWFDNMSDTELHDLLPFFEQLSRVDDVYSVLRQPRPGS
For the molecule `O=C(NCc1ccccn1)C1CCN(S(=O)(=O)c2ccc(Br)cc2)CC1`, the inhibition was 3.99%.
With `O=C(O)c1ccn(COc2ccc(Br)cc2)n1`, the inhibition is -2.51%.
With `Nc1ccc2nc3c(=O)[nH]c(=S)[nH]c3nc2c1`, the inhibition is 78.4% (active).
Consider `CSCCC(NS(=O)(=O)c1ccc(C)cc1)C(=O)N(C)CC(=O)Nc1ccccc1Br` (stereo unspecified), for which the inhibition is -5.24%.
Take `COc1ccc(NC(=O)CN(C)C(=O)c2cc(-c3ccc(C)o3)nc3ccccc23)cc1`: the inhibition is -3.85%.
The figure for `C[C@H](CO)N1C[C@H](C)[C@@H](CN(C)C(=O)NC2CCCCC2)Oc2ccc(NC(=O)c3ccncc3)cc2C1=O` is 57.7% (active); for `CC1CC(C)CN(CCOc2cccc3ccccc23)C1` (stereo unspecified) it is -2.45%; for `O=c1c(Cl)c(NCc2ccc(F)cc2Cl)cnn1C12CC3CC(CC(C3)C1)C2` it is 17.9%.
On to `S=C(NCc1ccco1)NCc1ccccc1Cl`, for which the inhibition was -4.7%.
For the molecule `CCOC(=O)C1CCN(S(=O)(=O)c2c(C)noc2C)CC1`, the inhibition was -4.7%.
Take `COc1ccccc1CCC(=O)OCC(=O)N1CCN(S(=O)(=O)c2ccc(C)cc2C)CC1`: the inhibition is -11.1%.
Regarding `COc1cccc(CNCc2ccc3c(c2)OCO3)c1`, the inhibition is -9.52%.
Take `COc1ccc(OC)c(NC(=O)CSc2nc(N)c(-c3ccccc3)c(=O)[nH]2)c1`: the inhibition is 3.19%.
With `Cc1nc2ccc(C(=O)N(C)CC3CCCN(CCc4ccc(Cl)cc4)C3)cc2[nH]1` (stereo unspecified), the inhibition was -5.73%.
As for `CCNC(=S)NCC`, the inhibition is -5.72%.
Then `COc1cccc(NC(C)=[N+](C)CCNS(=O)(=O)c2ccc(Cl)cc2)c1`, with 105% (active); and `CCOc1cc(C2/C(=C(/O)c3ccc(S(=O)(=O)N4CCCCC4)cc3)C(=O)C(=O)N2CCOC)ccc1O` (stereo unspecified), with 1.05%; and `O=C(CCC(=O)N/N=C/c1ccc(Br)o1)N/N=C/c1ccc(Br)o1`, with 55% (active).
Then `Cc1cc(/C=C2/SC(=O)N(CC(=O)N3CCCC3)C2=O)c(C)n1C`, with -10.3%.
On to `O=C(N/N=C/c1ccccc1O)/C(=C/c1ccccc1)CCO`, for which the inhibition is -13.2%.
As for `COc1ccc(CNC(=O)COc2cccnc2[N+](=O)[O-])cc1`, the inhibition is -6.82%.
`CN(C)C=NC(=O)c1cccn1-c1ncc(C(F)(F)F)cc1Cl`: the inhibition is -4.15%.
Consider `CC/C(=C(/c1ccccc1)c1ccc(OCC[N+](C)(C)C)cc1)c1ccccc1`, for which the inhibition was 67.4% (active).
In the case of `Cc1ccc(C(=O)N/N=C/c2cccc3ccccc23)cn1`, the inhibition is 0.35%.
`COc1ccccc1N1CCN(CC(=O)NC(=O)NCc2ccco2)CC1`: the inhibition was -8.28%.
On to `COc1ccc(OC)c(NC(=O)CSc2nc(-c3ccccc3)cc(=O)[nH]2)c1`, for which the inhibition was 81.5% (active).
On to `C[C@@H]1CN([C@@H](C)CO)C(=O)c2cc(NC(=O)C3CC3)ccc2O[C@H]1CN(C)C`, for which the inhibition was -8.19%.
The figure for `COCCNC(=O)C(OC(=O)c1cccs1)c1ccc(F)cc1` (stereo unspecified) is -8.1%; for `Cc1cc(/C=C2\SC(=O)N(C)C2=O)c(C)n1-c1cccc(C(=O)O)c1` it is 54.7% (active).
In the case of `C[C@]1(C(=O)NCCc2c[nH]c3ccccc23)C=C[C@@H](Cc2ccccc2)N1C(=O)c1ccccc1`, the inhibition is -5.17%.
Then `Cc1nnc(CN(C)Cc2cn[nH]c2-c2ccc(-c3ccccc3)cc2)o1`, with -5.39%; and `Cc1ccc(CNC(=O)Cn2cnc3c(NCc4ccccc4)ncnc32)o1`, with 1.29%.
For the molecule `Nn1c(SCC(=O)Nc2nccs2)nnc1-c1ccco1`, the inhibition is 1.62%.
On to `NC(=O)c1nsc(C(=O)N(CCCN2CCOCC2)C(C(=O)NC2CCCCC2)c2ccc(Cl)cc2)c1N` (stereo unspecified), for which the inhibition is -5.84%.
As for `Cc1ccc(N2C(=O)N3[C@@H]4c5ccccc5OC[C@@H]4[C@@H](c4ccccc4)[C@@]3(C)C2=O)cc1`, the inhibition is -17.6%.
Consider `Cc1noc(C)c1S(=O)(=O)N(C)C[C@H]1Oc2ccc(NC(=O)C3CCCCC3)cc2C(=O)N([C@H](C)CO)C[C@@H]1C`, for which the inhibition is -2.33%.
In the case of `CSc1ccccc1NC(=O)c1cnc2sc(C)cn2c1=O`, the inhibition is -3.98%.
The figure for `O=C(CCNC(=O)c1ccccc1Cl)NN=Cc1ccco1` is 10.6%; for `CC(C)(C)c1cc(P(=O)(c2ccccc2)c2ccccc2)ccc1O` it is 4.5%.
As to `CCOC(=O)c1cccc(NC(=O)c2ccc(F)cc2F)c1`, the inhibition is -7.13%.
For `CC(C)(C)OC(=O)C1=C(CO)CS[C@@H]2[C@H](NC(=O)Cc3ccccc3)C(=O)N12`, the inhibition is 1.29%.
Regarding `CCOC(=O)c1oc2c(CN3CCN(CCO)CC3)c(O)c(CC)cc2c(=O)c1-c1nc2ccccc2s1`, the inhibition was -2.5%.
Turning to `CN(C)S(=O)(=O)c1cc(NC(=O)CN2C(=O)NC3(CCCc4ccccc43)C2=O)ccc1Cl` (stereo unspecified), the inhibition is -6.5%.
On to `Cc1ccc(C2(C)NC(=O)N(CC(=O)Nc3ccccc3C(=O)N3CCCCC3)C2=O)cc1` (stereo unspecified), for which the inhibition is 65.5% (active).
In the case of `O=C(CSc1ccc(-c2ccco2)nn1)Nc1cccc(F)c1`, the inhibition was -4.82%.
As for `COc1ccc(Cl)cc1NC(=O)CCS(=O)(=O)c1cc2c(cc1C)NC(=O)CO2`, the inhibition was -1.24%.

(Values after PubChem BioAssay AID493091 (Sanford-Burnham Center for Chemical Genomics, 2011).)
